Experiment [1] can be described thus: inhibitors of TNFa-induced NFkB p65 translocation, primary screen, imaging, HUVEC, MLSMR starter and 10KST1 sets (AID 438;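 active means inhibition above 20% together with a positive visual image hit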;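 further: compound added about 3h40 before a 20 min TNFalpha stimulation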;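 on inhibition: signal is the nuclear over cytoplasmic p65 intensity ratio per well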). As to conditions: HUVEC TNFa-induced p65 nuclear translocation; cell count: measured here: nuclei count (cytotoxicity indicator), at 2.08 µM; inhibition: at 2 µM, stronger effect = higher value, 0% TNFa-plus-vehicle, 100% no-TNFa wells.
A short description of experiment [2]: endothelial E-selectin expression blockers – imaging, HUVEC, immunofluorescence, MLSMR starter and 10KST1 sets, primary screen (AID 487;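 active means visually confirmed hit in the image check and inhibition above 20%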;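 on inhibition: signal is fraction of cell area covered by stained E-selectin grains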;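 on nuclei count: 100% = median nuclei count of all wells on the same plate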). Conditions: HUVEC TNFalpha-induced E-selectin immunofluorescence imaging, at 2 µM; inhibition: stronger effect = higher value; nuclei count: measured here: cell number, toxicity.
The nature of experiment [3]: Primary imaging screen for DUSP6 inhibitors that restore phospho-Erk in transfected HeLa cells, chemical complementation (AID 609).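 On inhibition: phospho-Erk level distribution per well compared with pooled transfected vehicle control wells.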 As to conditions: HeLa MKP-3 transfected, phospho-Erk imaging KS statistic, at 10 µM, cells stimulated with TPA for 15 min.
The target of experiment [4] is Dual specificity protein phosphatase 6 (Homo sapiens) (UniProt Q16828). The description is as above. Conditions: HeLa MKP-3 transfected, phospho-Erk imaging KS statistic; at 10 µM; stronger effect = higher value; cells stimulated with TPA for 15 min.
Chain of Dual specificity protein phosphatase 6 (Homo sapiens) (Q16828 whole entry, looked up): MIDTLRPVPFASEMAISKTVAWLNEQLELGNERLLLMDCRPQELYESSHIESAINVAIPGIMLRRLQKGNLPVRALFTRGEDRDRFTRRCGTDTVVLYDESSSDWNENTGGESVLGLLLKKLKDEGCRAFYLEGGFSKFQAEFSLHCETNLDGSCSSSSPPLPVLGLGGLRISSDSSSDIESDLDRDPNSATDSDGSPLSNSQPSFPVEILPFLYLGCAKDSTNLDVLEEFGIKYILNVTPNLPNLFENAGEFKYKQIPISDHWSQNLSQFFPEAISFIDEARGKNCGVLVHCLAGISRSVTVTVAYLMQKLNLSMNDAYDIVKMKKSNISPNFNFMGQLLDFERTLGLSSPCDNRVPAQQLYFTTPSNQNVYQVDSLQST
The target of experiment [5] is Voltage-gated potassium channel subunit beta-2 (Rattus norvegicus) (UniProt P62483). Put plainly: inhibitors of rat Kvbeta2 reductase activity – biochemical, NADPH fluorescence, primary screen (AID 622;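 active means fluorescence slope higher than the sample average by over 3 SD, cut at about -0.22 in these data, passing the limit was not always enough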;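 further: slope of raw intensity against log time taken from 70 to 1610 s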). Conditions: recombinant KvBeta, 4-cyanobenzaldehyde reduction, at 10 µM, stronger effect = higher value.
Chain of Voltage-gated potassium channel subunit beta-2 (Rattus norvegicus) (P62483 whole entry, looked up): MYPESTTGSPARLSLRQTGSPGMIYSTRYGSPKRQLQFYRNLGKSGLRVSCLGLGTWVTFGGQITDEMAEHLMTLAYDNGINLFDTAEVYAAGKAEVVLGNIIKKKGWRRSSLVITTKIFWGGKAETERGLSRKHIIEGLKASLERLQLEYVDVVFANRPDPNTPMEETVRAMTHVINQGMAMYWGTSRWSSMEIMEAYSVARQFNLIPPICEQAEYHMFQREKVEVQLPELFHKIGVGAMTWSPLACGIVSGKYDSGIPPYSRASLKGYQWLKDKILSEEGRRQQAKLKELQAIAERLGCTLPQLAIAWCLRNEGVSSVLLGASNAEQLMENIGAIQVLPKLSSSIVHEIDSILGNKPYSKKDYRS
Experiment [6] shares this target. Put plainly: enhancers of rat Kvbeta2 NADPH turnover – biochemical, NADPH fluorescence, primary screen (AID 623;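 active means NADPH fluorescence slope more negative than the mean of all samples by about 3 SD, 99.7% confidence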;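 further: fluorescence intensity change per second fitted from 20 to 320 s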). Conditions: Recombinant KvBeta, NADPH fluorescence decrease slope, 10 min; at 10 µM; stronger effect = lower value.
Experiment [7] has as its target Muscarinic acetylcholine receptor M4 (Homo sapiens) (UniProt P08173). Put plainly: M4-linked GIRK flux change, two-sided – cell-based, HEK293 M4/GIRK, thallium flux, BTC-AM, M4 allosteric agonist project, primary screen (AID 625;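 active means fluorescence slope after compound addition differing from the mean of all tested samples at 99.7% confidence, mostly higher but some lower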;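 further: thallium influx through GIRK channels coupled to M4 in HEK293 cells with BTC-AM dye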). As to conditions: at 10 µM, actives lie on both sides. The procedure, abridged:
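Material: M4/GIRK1/GIRK2 stable HEK293 cell line. Medium: pH 7.3 thallium assay buffer. Dosing: single compound concentration, 10 µM final. Schedule: 1 h dye loading, 2 min kinetic read. Measured by: kinetic fluorescence with BTC-AM dye. Read-out: post-addition slope, 15–24 s, of baseline-normalized fluorescence. Benchmarks: carbachol and DMSO controls.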

Experiment [8] is described as follows: inhibitors of larval lipid processing in zebrafish, primary screen, whole organism, PED6 fluorescence, gall bladder and intestine (AID 686;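 active means a full or partial loss of lipid-probe fluorescence in the fish gall bladder, intestine or both, judged by eye; inactive means no fluorescence loss, or compound toxic to the fish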;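 further: larvae 5 to 7 days old with five fish per well; signal comes from phospholipase A2 cleavage of quenched PED6 carried via bile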). Conditions: Zebrafish larvae PED6 lipid processing, fluorescence scoring; screened at 20 µM (by protocol). The procedure, abridged: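 System: live zebrafish larvae aged 5-7 days, whole organism; measure: graded gall bladder and intestinal fluorescence inhibition per well; incubation: overnight exposure; reagent: ingested quenched lipid PED6 at 100 nM; signal: By-eye fluorescence microscopy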

Experiment [9] can be described thus: loss of swimming-algae plug formation – whole organism, Chlamydomonas reinhardtii, WT vs cilia-less mutant, absorbance, 96-well, primary screen (AID 463189;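 active means inhibition at or above 50% relative to wild type and mutant plate controls; inactive means inhibition below 50%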;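 further: 0% = wild type cc124 cells in DMSO and 100% = ciliumless bld1 mutant cells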). Conditions: Chlamydomonas reinhardtii gravitaxis, OD600 absorbance, 2 days; at 10 µM; stronger effect = higher value.
Where [10] appears, read: measured here: cell density z-score.
Where [11] appears, read: measured here: nuclear c-Myc green intensity z-score.
The mark [12] stands for this setting: measured here: nuclear pErk red intensity z-score, stronger effect = higher value.

Calls of active or inactive are those of the source.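 How the source made its calls, unless noted: active means compounds giving at least 50% inhibition in the cell-based MKP-3 phosphatase rescue imaging test; inactive means the rest.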

Chain of Muscarinic acetylcholine receptor M4 (Homo sapiens) (P08173 whole entry, looked up): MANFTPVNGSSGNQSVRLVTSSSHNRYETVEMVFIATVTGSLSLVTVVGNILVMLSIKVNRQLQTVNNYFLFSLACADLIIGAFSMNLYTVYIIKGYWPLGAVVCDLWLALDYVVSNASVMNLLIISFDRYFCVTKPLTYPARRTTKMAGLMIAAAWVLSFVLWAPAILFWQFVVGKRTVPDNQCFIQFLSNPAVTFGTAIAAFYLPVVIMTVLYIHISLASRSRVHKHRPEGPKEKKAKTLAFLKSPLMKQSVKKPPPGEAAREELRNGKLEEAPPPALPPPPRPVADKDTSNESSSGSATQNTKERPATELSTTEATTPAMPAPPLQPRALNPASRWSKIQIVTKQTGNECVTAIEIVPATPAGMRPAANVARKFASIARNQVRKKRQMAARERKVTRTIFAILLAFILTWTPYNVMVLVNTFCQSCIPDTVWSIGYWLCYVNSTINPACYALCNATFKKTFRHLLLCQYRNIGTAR

As a reminder, the inhibition is the relative decrease from the control value, in per cent. With `COc1cc(C(=O)Nc2ccc(O)cc2C(=O)O)ccc1OC(C)=O`, the cell count in experiment [1] was 645. Besides, the inhibition in experiment [1] was 3.6% (inactive); in experiment [2], 31.5% (inactive); in experiment [4], 5.35% (inactive); in [9], 13.9% (inactive). For the same compound, in [2], the nuclei count amounted to 95.3%. Further, the z-score in [3] (setting [10]) was -0.0173; in experiment [3] (setting [11]), 0.715; in [3] (setting [12]), -0.436. In addition, the fluorescence slope was -0.547 (inactive) in experiment [5] and 0.00561 (inactive) in experiment [7]. The NADPH fluorescence slope in [6] was -6.2e-05 (inactive). Further, in [8], the call was inactive.

On to `Cn1ncc(N=Cc2c(O)ccc3ccccc23)c1C(=O)N1CCOCC1`, for which, in experiment [1], the cell count was found to be 713. Besides, the inhibition in [1] is -2.5% (inactive); in experiment [2], -43.6% (inactive); in [4], 3.97% (inactive); in experiment [9], 11.5% (inactive). In [2], this compound had a nuclei count of 175%. In addition, the z-score in experiment [3] (setting [10]) was 0.977; in experiment [3] (setting [11]), 0.19; in experiment [3] (setting [12]), 0.26. In addition, the figures for the fluorescence slope in experiment [5] and in [7] were -0.482 (inactive) and 0.00513 (inactive), respectively. In [6], the NADPH fluorescence slope is -9.8e-05 (inactive). Besides, in experiment [8], the compound was classed as inactive.

Consider `CC(C)(C)C1=Nn2c(nnc2C2CCCCC2)SC1`, for which, in experiment [1], the cell count amounted to 802. For the same compound, the inhibition in experiment [1] is -5.9% (inactive); in experiment [2] it was -150% (inactive); in experiment [4], 2.46% (inactive); in experiment [9], 3.81% (inactive). Moreover, the nuclei count in [2] worked out at 189%. In addition, the z-score in experiment [3] (setting [10]) amounted to 0.781; in experiment [3] (setting [11]), 1.46; in [3] (setting [12]), 0.611. The fluorescence slope in experiment [5] was -0.452 (inactive); in experiment [7], 0.00451 (inactive). Also, the NADPH fluorescence slope in [6] is -7.5e-05 (inactive). In [8], the call was inactive.

Consider `CC1(C)C2CCC1(C)C(OC(=O)CC(=O)O)C2` (stereo not drawn), for which the cell count in [1] worked out at 566. Also, the inhibition is -2% (inactive) in experiment [1], -63.5% (inactive) in experiment [2], 1.98% (inactive) in [4] and 5.19% (inactive) in experiment [9]. The compound further registered a nuclei count in [2] of 143%. Moreover, the z-score in [3] (setting [10]) was 0.899; in experiment [3] (setting [11]) it was -0.605; in [3] (setting [12]) it was 0.67. The fluorescence slope is -0.382 (inactive) in [5] and 0.00679 (inactive) in experiment [7]. For the same compound, the NADPH fluorescence slope in experiment [6] was -4.1e-05 (inactive). Moreover, the outcome in [8] was inactive.

With `CCOC(=O)C(C)Sc1nc(-c2cccs2)ccc1C#N` (stereo not drawn), in [1], the cell count worked out at 657. Besides, the inhibition in experiment [1] is 0.6% (inactive); in [2] it was 29.6% (inactive); in experiment [4], -7.86% (inactive); in experiment [9] it was 4.31% (inactive). Also, the nuclei count in experiment [2] is 189%. The figures for the z-score in experiment [3] (setting [10]), in experiment [3] (setting [11]) and in [3] (setting [12]) were -1.44, 0.836 and 0.563, respectively. For the same compound, the fluorescence slope is -0.427 (inactive) in experiment [5] and 0.00531 (inactive) in [7]. Moreover, the NADPH fluorescence slope in experiment [6] was -5.7e-05 (inactive). Further, in experiment [8], the result was inactive.

Take `CCOc1cccc(N2C(=O)CC(N(CCc3ccc(OC)c(OC)c3)C(=O)CC)C2=O)c1` (stereo not drawn): the cell count in experiment [1] is 586. Besides, the inhibition was -0.6% (inactive) in experiment [1], 2.4% (inactive) in experiment [2], -7.67% (inactive) in experiment [4] and -0.122% (inactive) in experiment [9]. In addition, in experiment [2], the nuclei count turned out to be 120%. In addition, the z-score was -0.772 in experiment [3] (setting [10]), 0.365 in experiment [3] (setting [11]) and -1.41 in experiment [3] (setting [12]). For the same compound, the fluorescence slope in experiment [5] is -0.453 (inactive); in experiment [7], 0.00547 (inactive). Moreover, the NADPH fluorescence slope in [6] was -1.2e-05 (inactive). In [8], the compound was classed as inactive.

Consider `CCOC(=O)c1c(NC(=O)CN2CCOCC2)sc2c1CC(C)(C)OC2`, for which the cell count in [1] was 525. For the same compound, the inhibition in experiment [1] is -12.5% (inactive); in [2] it was -92.8% (inactive); in experiment [4], 3.49% (inactive); in experiment [9], -12.3% (inactive). The compound also gave a nuclei count in experiment [2] of 146%. Also, the values for the z-score in experiment [3] (setting [10]), in experiment [3] (setting [11]) and in [3] (setting [12]) were 0.295, -0.682 and -0.184, respectively. Also, the fluorescence slope is -0.465 (inactive) in [5] and 0.00443 (inactive) in experiment [7]. In addition, the NADPH fluorescence slope in [6] is -4.6e-05 (inactive). Besides, in experiment [8], the outcome was inactive.

`COC(=O)C1CCN(c2nc3ccccc3nc2C(C#N)C(=O)NCCc2ccccc2)CC1` (stereo not drawn): in experiment [1], the cell count came to 600. In addition, the inhibition in experiment [1] was -8.8% (inactive); in experiment [2] it was -60.5% (inactive); in experiment [4], 1.42% (inactive); in [9], -8.92% (inactive). This compound came in with a nuclei count in [2] of 199%. Moreover, the z-score in experiment [3] (setting [10]) was 0.0104; in [3] (setting [11]) it was -0.0979; in experiment [3] (setting [12]), -0.225. Further, the fluorescence slope is -0.356 (inactive) in [5] and 0.00365 (inactive) in experiment [7]. For the same compound, the NADPH fluorescence slope in [6] was -5.2e-05 (inactive). The compound was called inactive in experiment [8].

For `COc1ccc(C2NC(=O)NC(O)(C(F)(F)F)C2C(=O)c2ccc(F)cc2)cc1` (stereo not drawn), the cell count in [1] is 632. For the same compound, the inhibition is 6.6% (inactive) in experiment [1], -68.3% (inactive) in experiment [2], -0.674% (inactive) in experiment [4] and -6.15% (inactive) in [9]. This compound also returned a nuclei count in experiment [2] of 159%. Moreover, the z-score in experiment [3] (setting [10]) is -1.22; in experiment [3] (setting [11]) it was 1.16; in [3] (setting [12]), 0.887. For the same compound, the fluorescence slope is -0.479 (inactive) in experiment [5] and 0.00666 (inactive) in experiment [7]. The NADPH fluorescence slope in experiment [6] is -5.2e-05 (inactive). Further, the compound was classed as inactive in [8].

Regarding `Cc1cc(=O)oc(C)c1C(=O)n1nc(C)c2c1C[C@@H]1[C@H]2C1(C)C`, in experiment [1], the cell count stood at 553. Also, the inhibition in experiment [1] was -3.8% (inactive); in experiment [2] it was -44.9% (inactive); in experiment [4] it was 15.9% (inactive); in [9], -9.72% (inactive). In addition, the nuclei count in experiment [2] is 176%. Moreover, the z-score in experiment [3] (setting [10]) was 0.489; in [3] (setting [11]) it was 0.72; in experiment [3] (setting [12]), -1.17. For the same compound, the fluorescence slope in experiment [5] is -0.403 (inactive); in [7] it was 0.00461 (inactive). Besides, the NADPH fluorescence slope in experiment [6] was -3.7e-05 (inactive). Further, the compound was classed as inactive in experiment [8].

With `CCc1ccc(NC(=O)CSC2=C(C#N)C(c3ccc4c(c3)OCO4)CC(=O)N2)cc1` (stereo not drawn), the cell count in experiment [1] is 599. The inhibition in experiment [1] was -14% (inactive); in [2] it was 41.8% (inactive); in experiment [4], 22.7% (inactive); in experiment [9], -5% (inactive). Also, in experiment [2], the nuclei count is 91.1%. Moreover, the values for the z-score in experiment [3] (setting [10]), in experiment [3] (setting [11]) and in experiment [3] (setting [12]) were 1.39, -1.52 and -0.214, respectively. Besides, the fluorescence slope in [5] was -0.491 (inactive); in experiment [7], 0.00667 (inactive). For the same compound, the NADPH fluorescence slope in experiment [6] was -4.6e-05 (inactive). Also, the result in experiment [8] was inactive.

The record behind these values is PubChem BioAssay.
